Series [1] deals with T1, Bifunctional epoxide hydrolase 2 (Homo sapiens, UniProt P34913).
T1 sequence (P34913 whole entry): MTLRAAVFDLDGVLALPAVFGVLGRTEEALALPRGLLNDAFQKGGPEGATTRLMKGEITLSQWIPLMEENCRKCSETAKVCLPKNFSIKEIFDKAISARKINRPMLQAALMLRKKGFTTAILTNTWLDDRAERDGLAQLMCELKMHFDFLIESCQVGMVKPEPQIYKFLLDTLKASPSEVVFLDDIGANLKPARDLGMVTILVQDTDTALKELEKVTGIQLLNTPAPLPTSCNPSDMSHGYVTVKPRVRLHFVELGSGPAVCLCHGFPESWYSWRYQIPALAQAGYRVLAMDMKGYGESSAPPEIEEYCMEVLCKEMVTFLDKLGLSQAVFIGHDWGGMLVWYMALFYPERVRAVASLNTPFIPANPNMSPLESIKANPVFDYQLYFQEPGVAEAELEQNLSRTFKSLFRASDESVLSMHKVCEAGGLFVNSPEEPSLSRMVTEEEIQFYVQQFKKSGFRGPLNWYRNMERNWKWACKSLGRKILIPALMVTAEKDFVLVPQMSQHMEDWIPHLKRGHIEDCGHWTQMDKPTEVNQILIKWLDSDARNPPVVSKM
In words: Inhibition of human soluble epoxide hydrolase.

The nature of series [2]: Inhibition of potassium channel IKr.
Series [3] can be described thus: Half life in rat at 1 mg/kg, iv and 2 mg/kg, po. In kind it is ADME, organism-based. The settings on record: in vivo. The essentials: (§1)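 Rats dosed IV at 1 mg/kg (n = 2) and PO at 2 mg/kg (n = 3). Blood drug levels measured by LC/MS/MS after protein precipitation with acetonitrile.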
For a further series, the target named is CYP2D6 (Homo sapiens, UniProt P10635). In words: (§2) Inhibition of CYP2D6. Type of series: ADME.
Series [4] can be described thus: Volume of distribution at steady state in rat at 1 mg/kg, iv and 2 mg/kg, po. Type of series: ADME, organism-based. The note with it: in vivo, read-out: Vdss. The essentials:
as §1

Series [5] can be described thus: Clearance in rat at 1 mg/kg, iv and 2 mg/kg, po. Type of series: ADME, organism-based. The note with it: in vivo. The essentials:
as §1

Series [6] can be described thus: Bioavailability in rat at 1 mg/kg, iv and 2 mg/kg, po. The settings on record: in vivo. Type of series: ADME, organism-based. The essentials: as §1
The target in another series is Cytochrome P450 3A4 (Homo sapiens, UniProt P08684). As to the kind of experiment: Inhibition of CYP3A4. In kind it is ADME.
The target of a further series is T2, Epoxide hydrolase 1 (Homo sapiens, UniProt P07099).
T2 sequence (P07099 whole entry): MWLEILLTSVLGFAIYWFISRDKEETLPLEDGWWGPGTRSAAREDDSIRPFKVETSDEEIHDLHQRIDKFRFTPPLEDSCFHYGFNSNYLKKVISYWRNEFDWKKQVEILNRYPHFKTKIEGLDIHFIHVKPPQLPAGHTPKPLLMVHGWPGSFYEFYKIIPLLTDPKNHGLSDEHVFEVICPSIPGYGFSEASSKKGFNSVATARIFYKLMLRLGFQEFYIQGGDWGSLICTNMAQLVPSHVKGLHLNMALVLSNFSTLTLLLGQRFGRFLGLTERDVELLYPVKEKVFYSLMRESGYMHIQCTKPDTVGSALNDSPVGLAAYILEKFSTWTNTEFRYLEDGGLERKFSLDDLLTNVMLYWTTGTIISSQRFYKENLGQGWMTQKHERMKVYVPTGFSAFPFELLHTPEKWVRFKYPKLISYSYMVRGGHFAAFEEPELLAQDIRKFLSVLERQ
As to the kind of experiment: Inhibition of human microsomal epoxide hydrolase. The essentials:
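Human mEH used as the counterscreen enzyme. Values come from one or two experiments, each in triplicate, with repeats within 20%.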

The target in series [7] is T1, Bifunctional epoxide hydrolase 2. As to the kind of experiment: Inhibition of human soluble epoxide hydrolase in HEK293 cells assessed as DHET production. Type of series: cell-based. The essentials:
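Whole-cell 14,15-DHET production assay in HEK293 cells, run with or without 10% human serum. Values come from one or two experiments, each in triplicate, with repeats within 20%.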

The next series concerns the target L-type calcium channel. As to the kind of experiment: Inhibition of calcium channel diltiazem binding site.
The target in series [8] is Sodium channel protein type 5 subunit alpha (Homo sapiens, UniProt Q14524). As to the kind of experiment: Inhibition of Nav1.5 channel.
In the next series the target is Cytochrome P450 2C9 (Homo sapiens, UniProt P11712). In words: Inhibition of CYP2C9. In kind it is ADME.
Series [9] concerns the target T3, Bifunctional epoxide hydrolase 2 (Rattus norvegicus, UniProt P80299).
T3 sequence (P80299 whole entry): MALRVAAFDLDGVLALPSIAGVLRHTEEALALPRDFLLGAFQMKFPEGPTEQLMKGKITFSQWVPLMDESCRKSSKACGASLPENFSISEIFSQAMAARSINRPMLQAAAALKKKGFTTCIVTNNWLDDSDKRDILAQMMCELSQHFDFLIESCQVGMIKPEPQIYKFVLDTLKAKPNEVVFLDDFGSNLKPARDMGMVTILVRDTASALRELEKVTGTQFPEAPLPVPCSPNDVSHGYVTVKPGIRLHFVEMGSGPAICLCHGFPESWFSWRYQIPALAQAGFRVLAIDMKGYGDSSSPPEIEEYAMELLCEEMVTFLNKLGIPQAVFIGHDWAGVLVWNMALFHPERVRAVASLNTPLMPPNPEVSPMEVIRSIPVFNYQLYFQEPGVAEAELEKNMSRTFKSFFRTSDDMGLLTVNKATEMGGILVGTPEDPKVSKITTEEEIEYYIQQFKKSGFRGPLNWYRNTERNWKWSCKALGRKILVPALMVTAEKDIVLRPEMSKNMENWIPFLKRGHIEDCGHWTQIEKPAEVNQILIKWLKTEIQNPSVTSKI
As to the kind of experiment: Inhibition of rat soluble epoxide hydrolase.

The next series concerns the target Cytochrome P450 2D6 (Homo sapiens, UniProt P10635). Described as §2. Type of series: ADME.
In a further series the target is T4, Cytochrome P450 2C8 (Homo sapiens, UniProt P10632).
T4 sequence (P10632 whole entry): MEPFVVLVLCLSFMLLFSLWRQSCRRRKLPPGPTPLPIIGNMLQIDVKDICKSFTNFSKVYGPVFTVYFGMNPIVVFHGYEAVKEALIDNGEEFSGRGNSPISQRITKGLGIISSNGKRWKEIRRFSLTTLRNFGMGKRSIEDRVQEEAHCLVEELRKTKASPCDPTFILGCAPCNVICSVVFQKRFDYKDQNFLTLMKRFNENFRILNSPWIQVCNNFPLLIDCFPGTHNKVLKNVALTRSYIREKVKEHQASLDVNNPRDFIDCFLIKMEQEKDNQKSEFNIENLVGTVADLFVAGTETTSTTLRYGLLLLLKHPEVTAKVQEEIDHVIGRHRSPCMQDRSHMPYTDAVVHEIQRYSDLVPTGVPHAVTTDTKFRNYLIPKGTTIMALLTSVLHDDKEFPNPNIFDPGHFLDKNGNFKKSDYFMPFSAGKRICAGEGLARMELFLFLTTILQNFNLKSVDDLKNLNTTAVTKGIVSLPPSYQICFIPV
In words: Inhibition of CYP2C8. In kind it is ADME.

The subject of series [10] is Rattus norvegicus. In words: Antihypertensive activity in spontaneously hypertensive rat assessed as change in systolic blood pressure at 50 mg/kg, po up to 8 hrs by telemetry method. In kind it is functional, organism-based. More on the design: dose 50 mg/kg. The settings on record: Artery. The essentials: (§3)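 Spontaneously hypertensive rats dosed orally at 50 mpk. Systolic and diastolic blood pressure, heart rate and pulse pressure recorded by telemetry over 8 h post dose.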

In series [11] the test system is Rattus norvegicus. In words: Antihypertensive activity in spontaneously hypertensive rat assessed as change in diastolic blood pressure at 50 mg/kg, po up to 8 hrs by telemetry method. In kind it is functional, organism-based. Details: dose 50 mg/kg. The note with it: Artery. Put shortly:
as §3

SMILES strings stand for the structures. pIC50: −log10 of the molar value. Activity calls are given as the source filed them. No cut-off for these calls is given here.

CYP2D6, sequence (P10635 whole entry): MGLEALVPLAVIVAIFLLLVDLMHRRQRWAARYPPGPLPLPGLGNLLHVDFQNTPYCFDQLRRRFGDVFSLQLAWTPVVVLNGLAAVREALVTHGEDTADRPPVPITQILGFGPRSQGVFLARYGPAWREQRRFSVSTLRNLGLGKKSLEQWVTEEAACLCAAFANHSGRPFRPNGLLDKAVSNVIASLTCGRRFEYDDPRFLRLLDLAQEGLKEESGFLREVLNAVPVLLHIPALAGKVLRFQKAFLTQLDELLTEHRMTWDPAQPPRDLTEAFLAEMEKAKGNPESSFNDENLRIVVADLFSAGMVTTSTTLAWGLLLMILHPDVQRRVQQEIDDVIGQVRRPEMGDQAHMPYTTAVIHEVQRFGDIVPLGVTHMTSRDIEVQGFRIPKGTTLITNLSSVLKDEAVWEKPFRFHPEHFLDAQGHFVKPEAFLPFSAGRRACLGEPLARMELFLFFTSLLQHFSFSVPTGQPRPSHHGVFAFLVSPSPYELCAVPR
Cytochrome P450 2C9, sequence (P11712 whole entry): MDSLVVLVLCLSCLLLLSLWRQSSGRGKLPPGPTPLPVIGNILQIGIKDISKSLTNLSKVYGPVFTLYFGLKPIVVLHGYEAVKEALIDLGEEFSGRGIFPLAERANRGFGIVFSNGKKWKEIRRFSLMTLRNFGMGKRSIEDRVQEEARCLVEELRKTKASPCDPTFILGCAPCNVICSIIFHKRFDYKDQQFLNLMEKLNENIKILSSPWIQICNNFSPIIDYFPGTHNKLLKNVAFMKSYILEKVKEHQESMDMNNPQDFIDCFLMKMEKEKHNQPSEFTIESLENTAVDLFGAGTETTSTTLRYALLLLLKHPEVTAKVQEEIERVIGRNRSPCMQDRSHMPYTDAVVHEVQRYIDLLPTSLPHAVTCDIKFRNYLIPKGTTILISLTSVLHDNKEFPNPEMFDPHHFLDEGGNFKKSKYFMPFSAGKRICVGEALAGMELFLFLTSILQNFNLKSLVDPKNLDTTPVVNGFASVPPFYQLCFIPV
Cytochrome P450 3A4, sequence (P08684 whole entry): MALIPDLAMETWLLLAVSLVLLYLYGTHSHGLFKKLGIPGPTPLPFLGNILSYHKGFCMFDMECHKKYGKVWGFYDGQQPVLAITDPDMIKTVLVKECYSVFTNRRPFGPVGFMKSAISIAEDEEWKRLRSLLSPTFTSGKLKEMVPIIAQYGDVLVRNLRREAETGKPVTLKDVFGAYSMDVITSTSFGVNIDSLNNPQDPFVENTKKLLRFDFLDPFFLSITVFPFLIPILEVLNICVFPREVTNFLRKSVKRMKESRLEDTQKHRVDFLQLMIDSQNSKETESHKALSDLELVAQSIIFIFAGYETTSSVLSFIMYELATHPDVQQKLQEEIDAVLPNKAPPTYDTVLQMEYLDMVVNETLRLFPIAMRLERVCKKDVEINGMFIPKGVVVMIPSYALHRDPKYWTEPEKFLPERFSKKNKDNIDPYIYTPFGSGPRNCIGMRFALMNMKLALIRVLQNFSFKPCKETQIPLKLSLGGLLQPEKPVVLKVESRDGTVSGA
Sodium channel protein type 5 subunit alpha, sequence (Q14524 whole entry): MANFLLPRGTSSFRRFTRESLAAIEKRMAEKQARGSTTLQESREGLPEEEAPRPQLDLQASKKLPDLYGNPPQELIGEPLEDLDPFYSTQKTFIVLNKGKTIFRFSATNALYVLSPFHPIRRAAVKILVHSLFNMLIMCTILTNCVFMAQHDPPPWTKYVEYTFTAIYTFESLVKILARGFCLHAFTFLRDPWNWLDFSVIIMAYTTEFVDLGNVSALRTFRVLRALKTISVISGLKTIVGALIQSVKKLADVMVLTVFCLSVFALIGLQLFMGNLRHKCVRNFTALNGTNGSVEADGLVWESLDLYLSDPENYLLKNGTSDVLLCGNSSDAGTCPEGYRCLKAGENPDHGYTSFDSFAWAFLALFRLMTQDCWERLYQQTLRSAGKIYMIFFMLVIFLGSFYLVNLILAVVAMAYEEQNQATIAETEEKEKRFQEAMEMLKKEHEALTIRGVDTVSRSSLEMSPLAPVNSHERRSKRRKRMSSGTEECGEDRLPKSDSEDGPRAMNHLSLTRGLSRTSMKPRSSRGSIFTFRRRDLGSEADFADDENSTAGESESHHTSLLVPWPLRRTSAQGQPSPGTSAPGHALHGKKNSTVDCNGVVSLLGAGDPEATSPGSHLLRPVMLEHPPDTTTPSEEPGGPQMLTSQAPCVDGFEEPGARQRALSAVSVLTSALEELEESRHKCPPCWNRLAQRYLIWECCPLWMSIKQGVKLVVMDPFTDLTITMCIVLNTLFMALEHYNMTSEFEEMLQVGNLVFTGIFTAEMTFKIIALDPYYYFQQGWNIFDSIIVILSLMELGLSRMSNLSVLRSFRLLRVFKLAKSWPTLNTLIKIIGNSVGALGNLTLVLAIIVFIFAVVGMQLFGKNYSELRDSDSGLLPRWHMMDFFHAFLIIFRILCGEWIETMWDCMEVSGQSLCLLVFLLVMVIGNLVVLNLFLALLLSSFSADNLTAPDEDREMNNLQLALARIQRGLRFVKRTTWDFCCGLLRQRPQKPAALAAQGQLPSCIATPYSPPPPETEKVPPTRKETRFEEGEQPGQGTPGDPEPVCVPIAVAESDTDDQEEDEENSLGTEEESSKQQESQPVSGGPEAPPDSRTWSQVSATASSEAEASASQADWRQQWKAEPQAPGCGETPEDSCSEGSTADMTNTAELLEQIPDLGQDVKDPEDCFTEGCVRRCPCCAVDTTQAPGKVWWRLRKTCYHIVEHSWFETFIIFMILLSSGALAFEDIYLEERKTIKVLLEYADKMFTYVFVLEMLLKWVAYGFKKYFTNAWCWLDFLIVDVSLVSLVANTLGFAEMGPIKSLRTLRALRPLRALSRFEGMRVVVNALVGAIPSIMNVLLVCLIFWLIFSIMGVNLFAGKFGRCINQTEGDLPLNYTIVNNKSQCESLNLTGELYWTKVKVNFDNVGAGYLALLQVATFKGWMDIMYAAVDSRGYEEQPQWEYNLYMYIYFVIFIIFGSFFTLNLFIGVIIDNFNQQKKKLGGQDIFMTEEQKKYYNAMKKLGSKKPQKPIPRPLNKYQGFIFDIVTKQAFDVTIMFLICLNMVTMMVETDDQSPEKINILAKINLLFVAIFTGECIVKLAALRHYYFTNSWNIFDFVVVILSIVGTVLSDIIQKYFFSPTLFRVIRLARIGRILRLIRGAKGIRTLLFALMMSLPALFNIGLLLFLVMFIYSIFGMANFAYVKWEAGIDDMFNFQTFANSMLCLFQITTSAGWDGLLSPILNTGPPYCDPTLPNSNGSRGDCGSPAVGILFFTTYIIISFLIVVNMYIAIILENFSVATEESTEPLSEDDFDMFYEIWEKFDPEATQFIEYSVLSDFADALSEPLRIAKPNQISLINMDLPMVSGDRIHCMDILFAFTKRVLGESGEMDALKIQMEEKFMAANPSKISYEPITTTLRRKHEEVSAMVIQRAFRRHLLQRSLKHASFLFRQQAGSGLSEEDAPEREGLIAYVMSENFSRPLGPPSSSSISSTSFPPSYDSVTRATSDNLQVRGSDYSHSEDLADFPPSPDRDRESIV
Cytochrome P450 2D6, sequence (P10635 whole entry): as the sequence (P10635 whole entry) above

One may read the pIC50 as the IC50 on a negative log10 scale, so that one unit is a factor of ten. Broadly, the half-life is the time in which the quantity being followed falls by half. Read a high half-life as slow decline. As usually defined, the bioavailability is the share of a dose that reaches the circulation, judged against a reference dose that is usually intravenous. Read a low bioavailability as poor availability. As to `CN(C)CCC1(c2ccccc2)CCCN(C(=O)Nc2ccc(Cl)cc2)C1` (stereo unspecified), the pIC50 in series [1] is 7.92; in series [2] it was 6.52; on CYP2D6, over 5.00; against Cytochrome P450 3A4, over 5.00; against Epoxide hydrolase 1, under 4.00; in series [7], 8.89. The negative logarithm of the IC50 (pIC50) was 7.00 on L-type calcium channel, under 5.00 in series [8], under 5.00 on Cytochrome P450 2C9 and 6.92 in [9]. The molecule also had a half-life in series [3] of 39.6 min. Moreover, in series [4], the Vd is 1.4 L/kg. In addition, in series [5], the clearance turned out to be 59 mL/min/kg. For the same molecule, the bioavailability in [6] amounted to 52%.
With `CC1(c2ccccc2)CCCN(C(=O)NCCc2ccc(Cl)cc2)C1` (stereo unspecified), the pIC50 is 9.00 in series [1]; 5.05 in series [2]; over 5.00 against CYP2D6; over 5.00 on Cytochrome P450 3A4; 4.27 against Epoxide hydrolase 1; 5.70 at L-type calcium channel. Moreover, the pIC50 against Cytochrome P450 2C9 was under 5.00; in series [9], 8.30.
On to `O=C(O)CCC1(c2ccccc2)CCCN(C(=O)Nc2ccc(Cl)cc2)C1` (stereo in doubt) [listing 1 of 2 here], for which the pIC50 in series [1] was 8.30; against Cytochrome P450 2D6, under 4.00; at Cytochrome P450 3A4, under 4.00; against Cytochrome P450 2C8, 4.19; at Epoxide hydrolase 1, under 4.00; in [7], 8.70. Moreover, the values for the pIC50 (in series [8]; on Cytochrome P450 2C9; in [9]) were under 5.00, under 4.00 and 7.16, respectively.
In the case of `O=C(O)CCC1(c2ccccc2)CCCN(C(=O)Nc2ccc(Cl)cc2)C1` (stereo in doubt) [listing 2 of 2 here], the outcome with Rattus norvegicus [10] and in the series with Rattus norvegicus [11] was inactive.
For `CC1(c2ccccc2)CCCN(C(=O)NCCc2ccc3nc[nH]c3c2)C1` (stereo unspecified), the pIC50 in series [1] is 7.54; in series [2], 4.89; on CYP2D6 it was over 5.00; at Cytochrome P450 3A4, under 5.00; against Epoxide hydrolase 1 it was under 4.00; in [7], 7.89. The pIC50 against Cytochrome P450 2C9 is over 5.00; in series [9], 7.59.

The record behind these values is ChEMBL document CHEMBL1154229 (Bioorg Med Chem Lett, 2009).
